# Screening data: PubChem BioAssay, several laboratories
# PolyA inh – polyadenylation inhibitors in yeast reporter cells, primary screen, luminescence, S. cerevisiae | activity score, % at 12 µM | actives 0.02% (n = 300,000) | S. cerevisiae SKY197-pL101 polyadenylation reporter, beta-gal luminescence; efflux-impaired pdr1/pdr3 knockout yeast; score 100 = 6 SD above DMSO;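 active means lowest replicate activity score at least 50, where 100 means six control SD above control mean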;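 further: yeast exposed to compound for 9 h at 30 °C; higher score means more reporter readthrough which indicates perturbed polyadenylation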
# APOBEC3A inh – APOBEC3A ssDNA deaminase inhibitors, primary screen, selectivity assay for APOBEC3G inhibitor project, biochemical, FAM/TAMRA oligo cleavage fluorescence; actives 0.41% (n = 330,000); inhibition, % at 20 µM; DNA dC->dU-editing enzyme APOBEC-3A (Homo sapiens), P31941; recombinant A3A, FAM/TAMRA ssDNA deamination fluorescence;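 active means at least 40% inhibition at 20 µM here, with at most 30% in a related deaminase screen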
# Target sequence (P31941 whole entry, looked up): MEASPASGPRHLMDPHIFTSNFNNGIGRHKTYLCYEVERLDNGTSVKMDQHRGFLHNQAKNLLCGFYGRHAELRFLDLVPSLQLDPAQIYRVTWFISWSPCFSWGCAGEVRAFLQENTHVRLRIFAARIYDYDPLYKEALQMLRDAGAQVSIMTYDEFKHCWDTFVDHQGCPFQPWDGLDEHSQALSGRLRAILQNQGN
# UCH37 inh – inhibitors of human UCH37 deubiquitinase, primary screen, biochemical, Ub-AMC cleavage, fluorescence; purified proteasome/UCH37; inhibition, % (no concentration beside the values); actives 0.33% (n = 330,000);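 active means mean inhibition over replicate wells above about 20%, limit read from the data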
#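 Material: Human UCH37 enzyme supplied as purified proteasome complex | Schedule: 30 min compound-proteasome preincubation then 25 min substrate reaction, room temperature | Detection: AMC fluorescence from Ub-AMC cleavage, excitation 355 nm, emission 460 nm | Benchmarks: Wells without proteasome as full block, compound-free enzyme plus substrate as uninhibited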
# AHR act – AHR activators, primary screen, cell-based, luminescence, luciferase reporter, human | Aryl hydrocarbon receptor (Homo sapiens), P35869 | AHR-responsive luciferase reporter cells | activation, % at 5 µM | actives 2.5% (n = 320,000); in the data active means activation above about 47%
# APOBEC3G inh – APOBEC3G DNA deaminase inhibitors, primary screen, biochemical, fluorescence, single-stranded DNA substrate, uHTS. actives 0.28% (n = 330,000). recombinant A3G, ssDNA deamination FAM/TAMRA fluorescence. inhibition, % at 20 µM. AID 493012, 2011. DNA dC->dU-editing enzyme APOBEC-3G (Homo sapiens), Q9HC16;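 active means inhibition of at least 40% at 20 µM, with no more than 30% in the related APOBEC3A deaminase screen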
# Target sequence (Q9HC16 whole entry, looked up): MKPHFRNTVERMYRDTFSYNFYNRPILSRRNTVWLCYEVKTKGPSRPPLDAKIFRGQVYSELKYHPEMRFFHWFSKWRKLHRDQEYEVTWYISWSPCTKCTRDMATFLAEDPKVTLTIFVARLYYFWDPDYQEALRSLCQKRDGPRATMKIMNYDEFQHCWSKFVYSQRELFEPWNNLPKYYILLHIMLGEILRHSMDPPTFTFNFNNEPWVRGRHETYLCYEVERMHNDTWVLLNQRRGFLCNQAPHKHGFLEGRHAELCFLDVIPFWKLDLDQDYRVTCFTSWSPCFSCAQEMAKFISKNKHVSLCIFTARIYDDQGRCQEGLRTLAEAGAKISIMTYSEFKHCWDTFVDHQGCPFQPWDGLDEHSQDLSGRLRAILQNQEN
# Arrestin-AP2 inh – inhibitors of beta-arrestin/AP2 binding, primary screen, biochemical, GPCR trafficking, flow cytometry | beta-arrestin 1 C-terminal peptide binding to AP2 beta2-adaptin appendage (human) | FITC-arrestin peptide / GST-AP2 beads; AP2 beta2 appendage carries R879A mutation | inhibition, % at 10 µM | actives 0.31% (n = 340,000);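 active means inhibition above a set limit, near 3 SD of compounds lacking own fluorescence, cut at about 54% in these data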
#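 Assay system: GST-AP2 R879A bound to glutathione beads, E. coli-expressed; Medium: PBS with 0.05% Tween 20 and 0.1% BSA; Also added: fluorescein-tagged arrestin peptide at 50 nM final; Timing: 12 min plus 1 h, RT; Measured by: flow cytometry, FL1 (488/535 nm); Evaluation: percent drop in bead-associated FITC signal.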
# Arr-AP2 CP1 – inhibitors of arrestin peptide binding to AP2, confirmation, biochemical, cherry pick 1, flow cytometry beads; shares compounds with Arrestin-AP2 inh; GST-AP2 beads, FITC arrestin peptide binding; GST-fused beta2-adaptin appendage, R879A mutant; inhibition, % at 10 µM; actives 2% (n = 1,300);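 active means inhibition above a set limit, roughly 3 SD of non-fluorescent compound noise, cut at about 38% in these data; inactive means inhibition at or below that limit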;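 further: loss of bead fluorescence from 50 nM FITC arrestin peptide bound to appendage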
# GST-FITC bead – GST-fluorescein capture on glutathione beads, confirmation, artefact control for arrestin-AP2 inhibitor project, biochemical, cherry pick 1, flow cytometry | shares compounds with Arrestin-AP2 inh | GST-fluorescein binding to GSH beads, fluorescence, counter-screen | inhibition, % at 10 µM | actives 2% (n = 1,300) | AID 588338, 2011;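 active means inhibition above 50%, about 3 SD of the inhibition seen with non-fluorescent compounds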;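 further: fluorescein maleimide labelled GST captured on 4 micron glutathione beads; higher means more loss of bead fluorescence from quenching or blocked binding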
# Numbers stand for hits; i = inactive; nt = not tested or not shown. Compounds with a hit are over-represented: about 3.4% of the library has one in this group of screens.
SMILES,PolyA inh,APOBEC3A inh,UCH37 inh,AHR act,APOBEC3G inh,Arrestin-AP2 inh,Arr-AP2 CP1,GST-FITC bead
O=C(CN1C(=O)COc2ccc(Cl)cc21)N1CCCCC1,i,i,i,i,i,55.2,i,i
CCOC(=O)c1ccc(N=C2C(=S)N(c3ccc(C(=O)OCC)cc3)C(=N)N2N=Cc2ccccc2)cc1,nt,nt,i,nt,nt,nt,nt,nt
O=C(CN(Cc1cccs1)S(=O)(=O)c1ccc(S(=O)(=O)N2CCCCC2)cc1)Nc1ccccc1,i,i,i,i,i,101.8,i,i
CC(=O)Nc1nc(-c2ccccc2)ns1,i,i,i,i,i,i,nt,nt
CCCCNC(=O)c1c(O)c2cccc3c2n(c1=O)CCC3,i,i,i,i,i,i,nt,nt
CCOC(=O)C1=C(COC(=O)CCOc2cc(C)ccc2C)NC(=O)NC1C (stereo unspecified),nt,i,i,i,i,i,i,i
CC1CC(C)CN(CCCNC(=O)c2cc3c(=O)[nH]c4ccccc4c3n2C)C1 (stereo unspecified),i,i,i,i,i,60,i,i
O=C(Nc1cnccn1)Nc1ccccc1F,i,i,i,61,i,i,i,i
CCc1ccc(NC(=O)Nc2cnccn2)cc1,i,i,i,i,i,i,i,i
COC(=O)CSc1nc(N)nc(C)c1Br,i,i,i,i,i,56,i,i
Cc1c(C(=O)Nc2ccc(C(=O)O)cc2)cnn1C,i,i,i,i,i,58.0,i,i
CCOC(=O)c1c(-c2cccs2)csc1NC(=O)COC(=O)c1c(C)noc1C,i,i,i,i,i,55,i,i
Cc1cc(C)nc(SCc2ccc(C(=O)NN=Cc3ccccc3C(=O)O)cc2)n1,nt,nt,i,nt,nt,nt,nt,nt
CCOC(=O)C1=C(COC(=O)CCOc2cccc(C)c2)NC(=O)NC1C (stereo unspecified),i,i,nt,i,i,i,i,i
Cc1n[nH]c(=S)n1N=Cc1ccccc1,nt,nt,i,nt,nt,nt,nt,nt
CO/N=C/C(c1ccc(Cl)nc1)S(=O)(=O)c1ccccc1 (stereo unspecified),i,i,nt,i,i,57.4,i,i
CCN(CC)c1ccc(NS(=O)(=O)c2ccc(-c3ccc(=O)[nH]n3)o2)c(C)c1,i,i,i,i,i,57,i,i
Cc1cc(C)n2[nH]c(=O)c(N=Nc3cccc(Cl)c3)c2n1,i,i,i,i,i,90,i,i
COC(=O)NN=Cc1c(C)nn(-c2ccccc2)c1Cl,nt,nt,i,nt,nt,nt,nt,nt
CC(=O)Nc1ccc2c(c1)c1ccccc1n2C(C)=O,i,i,i,i,i,i,nt,nt
Cc1cccc(C=NNC(=O)c2cc(Br)ccc2O)n1,nt,nt,i,nt,nt,nt,nt,nt
CCOC(=O)C1CCN(c2cc3c(cc2NC(=O)c2ccccc2OCC)n(C)c(=O)n3C)CC1,i,i,i,i,i,i,i,i
CCCn1c(SCC(=O)Nc2ccc(F)c(Cl)c2)nc(O)cc1=O,nt,i,i,i,i,54.9,i,i
CCCCCCC1C(=NO)CCC1C(=O)OC (stereo unspecified),nt,nt,i,nt,nt,nt,nt,nt
CCCC(=O)Nc1sc2c(c1C#N)CCCC2,i,i,i,i,i,i,nt,nt
SMILES,PolyA inh,APOBEC3A inh,UCH37 inh,AHR act,APOBEC3G inh,Arrestin-AP2 inh,Arr-AP2 CP1,GST-FITC bead
O=C(Nc1ccc(Br)cc1)Nc1cnccn1,i,i,i,nt,i,i,i,nt
O=C(c1ccc(S(=O)(=O)NCc2ccco2)cc1)N1CCN(Cc2ccccc2)CC1,i,i,i,i,i,59,i,i
CCOC(=O)C1=C(COC(=O)CCC(=O)c2ccc(C)cc2)NC(=O)NC1C (stereo unspecified),nt,i,i,i,i,i,i,i
O=C(NN=Cc1c[nH]c2ccccc12)c1cccc([N+](=O)[O-])c1,nt,nt,i,nt,nt,nt,nt,nt
Cc1ccc2nc(SCC(=O)Nc3ccc(Br)cc3)nc(=O)n2c1,i,i,nt,i,i,55.8,i,i
O=[N+]([O-])C(N=Nc1ccccc1)=NNc1ccccc1,nt,nt,i,nt,nt,nt,nt,nt
CCN1CCN(C(=O)NC2CCCCC2)CC1,i,i,i,i,i,i,nt,nt
CC(C)(C)OC(=O)NCCCCCNC(=O)c1nc[nH]c1C(=O)NCC(=O)OCc1ccccc1,nt,i,i,i,i,i,nt,nt
CCCn1c(=O)c(C(=O)NCCc2ccc(OC)cc2)c(O)c2ccccc21,i,i,i,nt,i,55,i,i
COc1ccc(/C(N)=N/OC(=O)c2cccc([N+](=O)[O-])c2)cc1,i,i,i,i,i,i,nt,nt
COc1ccc(CCN2C(=O)CSC2=NNC(=O)c2ccccc2F)cc1OC,nt,nt,i,nt,nt,nt,nt,nt
COc1ccccc1OCCn1cc(C=Nn2cnnc2)c2ccccc21,nt,nt,i,nt,nt,nt,nt,nt
CCOc1ccc2nc(NC(=O)CS(=O)(=O)c3ccccc3)sc2c1,i,i,i,i,i,81,i,i
CCOc1cc(N2CCOCC2)c(OCC)cc1NC(=O)c1[nH]c(C)c(C(C)=O)c1C,nt,i,i,i,i,i,nt,nt
COc1ccc(NC(=O)N(CCN2CCCC2)Cc2cc3cc(OC)c(OC)cc3[nH]c2=O)cc1,i,i,i,i,i,87,i,i
CCOC(=O)C1=C(COC(=O)CCc2ccccc2)NC(=O)NC1C (stereo unspecified),nt,i,i,i,i,i,i,i
Cc1cccc2c1OCCC2=NNC(=O)COc1ccccc1,nt,nt,i,nt,nt,nt,nt,nt
COc1ccc(-c2csc(NNC3=NCCCCC3)n2)cc1,i,i,i,i,i,nt,nt,nt
COc1ccc(OC)c(NC(=O)c2cc3c(Cl)nc4ccccc4c3s2)c1,i,i,i,i,i,104,i,i
COc1ccccc1/C=C/c1nc(C#N)c(N(C)C)o1,i,i,i,i,i,i,nt,nt
COc1ccccc1CC(=O)Nc1cc2oc3ccccc3c2cc1OC,i,i,i,i,i,54.2,i,i
COc1ccc(CNC(=O)CN(CC2CCCO2)C(=O)CNS(=O)(=O)c2ccc(C)cc2)cc1 (stereo unspecified),i,i,i,i,i,77.4,i,i
CC12CN3CC(C)(CN(C1)C3c1ccc(Br)cc1O)C2 (stereo unspecified),i,i,i,i,i,i,i,i
CCOc1ccc(NC(=O)c2ccc(NC(=O)COC(=O)Cc3ccc(OC)cc3)cc2)cc1,i,i,i,i,i,55.0,i,i
COc1ccc(C=NNC(=O)CC(=O)NCc2cccnc2)c(OC)c1,nt,nt,i,nt,nt,nt,nt,nt
